Measured values reported in paper PMC5885750 (Bioorganic & medicinal chemistry letters, 2018).

Key:
[1] = molecular target: T1, Heptosyltransferase I (HepI) (Escherichia coli, UniProt P24173); experiment: Kinetic characterization of inhibition mechanism; format: biochemical
Method in brief: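 Rates at rising inhibitor levels fitted to a mixed (noncompetitive) equation with Ks, Ki and α. α marks preference for free enzyme (>1), ternary complex (<1) or neither (=1). It is judged from whether Km rises, falls or stays unchanged as inhibitor increases. ODLA acceptor was varied in the ODLA series.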

[2] = molecular target: T1, Heptosyltransferase I (HepI); experiment: Inhibition of HepI catalysis with substrates ODLA and ADP-Heptose; format: biochemical

T1 sequence (P24173 whole entry): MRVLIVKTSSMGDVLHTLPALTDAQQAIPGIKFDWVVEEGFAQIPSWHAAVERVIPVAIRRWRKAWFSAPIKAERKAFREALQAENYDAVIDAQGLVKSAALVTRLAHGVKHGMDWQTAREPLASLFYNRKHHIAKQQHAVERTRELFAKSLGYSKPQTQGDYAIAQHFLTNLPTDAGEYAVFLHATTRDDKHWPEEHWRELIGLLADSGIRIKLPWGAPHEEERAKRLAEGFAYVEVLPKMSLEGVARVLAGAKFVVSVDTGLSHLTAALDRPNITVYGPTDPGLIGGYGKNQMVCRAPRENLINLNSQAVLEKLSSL

## CCCC/C=C/CO[C@@H]1O[C@H](CO)[C@@H](O)[C@H](O)[C@H]1O [Compound 7, hexene-β-D-glucopyranoside]
[1]; [Inhibitor] 10 μM
  kcat ADP-Heptose: 2.8 ± 0.3 s⁻¹
  kcat ODLA: 1.4 ± 0.03 s⁻¹
[1]; [Inhibitor] 100 μM
  kcat ADP-Heptose: 1.6 ± 0.1 s⁻¹
  kcat ODLA: 1.3 ± 0.004 s⁻¹
[1]; [Inhibitor] 1000 μM
  kcat ADP-Heptose: 0.76 ± 0.08 s⁻¹
  kcat ODLA: 0.9 ± 0.2 s⁻¹
[1]; acceptor substrate ODLA varied
  type of inhibition against ODLA: uncompetitive inhibition
[1]; against ADP-Heptose, α<1 = prefers ES complex
  α (preference for free enzyme or ES complex): < 1
[1]; donor substrate ADP-Heptose varied
  type of inhibition against ADP-Heptose: noncompetitive (mixed-competitive) inhibition

## CCCCCCCCO[C@@H]1O[C@H](CO)[C@@H](O)[C@H](O)[C@H]1O [n-Octyl-β-D-glucopyranoside]
[2]
  inhibition of HepI activity (in words): small degree of inhibition
